Assay results from ChEMBL document CHEMBL3414494 (Eur J Med Chem, 2015).
Activity calls are given as the source filed them. No cut-off for these calls is given here.

Legend:
[1] = system: SJSA-1; assay: Cytotoxicity against human SJSA1 cells assessed as growth inhibition after 72 hrs by MTT assay; type: functional, cell-based; details: SJSA-1, 72 h
How it was run: (§1)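 Cells were seeded at 2000–3000 per well and pre-incubated 24 h at 37 °C, 5% CO2. A concentration range of compound was then added for 72 h. MTT (5 mg/mL) was added for 3 h, the medium removed, and formazan dissolved in DMSO. Absorbance was read at 550 nm as the viable-cell measure.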

[2] = target: Histone deacetylase 1 (Homo sapiens, UniProt Q13547); assay: Inhibition of recombinant human HDAC1 expressed in baculovirus infected insect High5 cells using Ac-Lys-Tyr-Lys (epsilon-acetyl)-AMC as substrate after 24 hrs by fluorescence assay
[3] = target: Tubulin (Homo sapiens) (UniProt P68371+Q9H4B7+P0DPH7+P68366+Q13509+Q71U36+P04350+Q3ZCM7+P07437+P68363+Q9BQE3+Q6PEY2+Q13885+Q9BVA1+Q9BUF5); assay: Inhibition of tubulin (unknown origin) polymerization at 10 uM; type: protein-complex assay
[4] = Cytotoxicity against human HCT116 cells assessed as growth inhibition after 72 hrs by MTT assay; type: functional, cell-based; details: HCT-116, 72 h; how it was run: as §1
[5] = Cytotoxicity against human SNU5 cells assessed as growth inhibition after 72 hrs by MTT assay; type: functional, cell-based; details: SNU-5, 72 h; how it was run: as §1
[6] = Cytotoxicity against human MHCC97H cells assessed as growth inhibition after 72 hrs by MTT assay; type: functional, cell-based; how it was run: as §1
[7] = system: SW-620; assay: Cytotoxicity against human SW620 cells assessed as growth inhibition after 72 hrs by MTT assay; type: functional, cell-based; details: SW-620, 72 h; how it was run: as §1
[8] = system: HepG2; assay: Cytotoxicity against human HepG2 cells assessed as growth inhibition after 72 hrs by MTT assay; type: functional, cell-based; details: HepG2, 72 h; how it was run: as §1
[9] = Cytotoxicity against human SNU16 cells assessed as growth inhibition after 72 hrs by MTT assay; type: functional, cell-based; details: SNU-16, 72 h; how it was run: as §1
[10] = Cell cycle arrest in human HCT116 cells assessed as accumulation at G2/M phase at 10 to 20 nM after 24 hrs by flow cytometric analysis; type: functional, cell-based; details: HCT-116
[11] = Cytotoxicity against human PANC1 cells assessed as growth inhibition after 72 hrs by MTT assay; type: functional, cell-based; details: PANC-1, 72 h; how it was run: as §1
[12] = Cytotoxicity against human Hep3B cells assessed as growth inhibition after 72 hrs by MTT assay; type: functional, cell-based, Hep 3B2; how it was run: as §1
[13] = target: Histone deacetylase 2 (Homo sapiens, UniProt Q92769); assay: Inhibition of recombinant human HDAC2 expressed in baculovirus infected insect High5 cells using Ac-Lys-Tyr-Lys (epsilon-acetyl)-AMC as substrate after 24 hrs by fluorescence assay
[14] = Cytotoxicity against human MKN45 cells assessed as growth inhibition after 72 hrs by MTT assay; type: functional, cell-based; details: MKN-45, 72 h; how it was run: as §1
[15] = target: Histone deacetylase 3 (Homo sapiens, UniProt O15379); assay: Inhibition of recombinant human HDAC3 expressed in baculovirus infected insect High5 cells using Ac-Lys-Tyr-Lys (epsilon-acetyl)-AMC as substrate after 3 hrs by fluorescence assay
[16] = system: A549; assay: Cytotoxicity against human A549 cells assessed as growth inhibition after 72 hrs by MTT assay; type: functional, cell-based; details: A549, 72 h
How it was run: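 A549 human lung adenocarcinoma cells were seeded at 2000–3000 cells/well and held 24 h at 37 °C in 5% CO2. They were then exposed to a range of compound concentrations for 72 h at 37 °C. MTT (5 mg/mL stock) was added for 3 h, the medium was removed, formazan was dissolved in DMSO, and absorbance was read at 550 nm.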

Chain of Histone deacetylase 2 (Q92769 whole entry): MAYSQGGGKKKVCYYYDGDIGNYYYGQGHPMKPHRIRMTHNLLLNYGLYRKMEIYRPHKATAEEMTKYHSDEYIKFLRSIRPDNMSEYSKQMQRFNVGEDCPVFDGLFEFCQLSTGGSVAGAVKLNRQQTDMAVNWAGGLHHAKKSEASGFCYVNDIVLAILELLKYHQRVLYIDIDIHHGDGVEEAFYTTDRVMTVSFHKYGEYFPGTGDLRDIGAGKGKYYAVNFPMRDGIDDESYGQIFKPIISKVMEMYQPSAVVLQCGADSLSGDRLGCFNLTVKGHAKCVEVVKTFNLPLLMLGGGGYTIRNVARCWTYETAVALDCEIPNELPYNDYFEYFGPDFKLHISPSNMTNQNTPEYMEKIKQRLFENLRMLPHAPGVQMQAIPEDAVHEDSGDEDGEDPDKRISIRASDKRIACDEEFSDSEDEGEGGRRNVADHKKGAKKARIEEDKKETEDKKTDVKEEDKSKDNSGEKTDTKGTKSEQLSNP
Chain of Histone deacetylase 1 (Q13547 whole entry): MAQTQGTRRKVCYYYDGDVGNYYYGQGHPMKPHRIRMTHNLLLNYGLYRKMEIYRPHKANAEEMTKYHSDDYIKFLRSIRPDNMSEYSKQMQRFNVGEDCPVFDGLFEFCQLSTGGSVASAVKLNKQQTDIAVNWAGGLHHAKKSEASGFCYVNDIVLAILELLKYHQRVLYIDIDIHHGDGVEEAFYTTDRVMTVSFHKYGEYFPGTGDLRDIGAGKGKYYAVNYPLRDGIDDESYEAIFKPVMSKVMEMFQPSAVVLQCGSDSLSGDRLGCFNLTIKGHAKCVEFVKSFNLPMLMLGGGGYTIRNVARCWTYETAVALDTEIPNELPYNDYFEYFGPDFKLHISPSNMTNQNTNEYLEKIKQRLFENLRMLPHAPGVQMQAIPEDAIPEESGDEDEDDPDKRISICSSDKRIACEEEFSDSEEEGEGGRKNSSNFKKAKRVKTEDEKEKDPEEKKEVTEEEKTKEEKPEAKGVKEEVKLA
Chain of Histone deacetylase 3 (O15379 whole entry): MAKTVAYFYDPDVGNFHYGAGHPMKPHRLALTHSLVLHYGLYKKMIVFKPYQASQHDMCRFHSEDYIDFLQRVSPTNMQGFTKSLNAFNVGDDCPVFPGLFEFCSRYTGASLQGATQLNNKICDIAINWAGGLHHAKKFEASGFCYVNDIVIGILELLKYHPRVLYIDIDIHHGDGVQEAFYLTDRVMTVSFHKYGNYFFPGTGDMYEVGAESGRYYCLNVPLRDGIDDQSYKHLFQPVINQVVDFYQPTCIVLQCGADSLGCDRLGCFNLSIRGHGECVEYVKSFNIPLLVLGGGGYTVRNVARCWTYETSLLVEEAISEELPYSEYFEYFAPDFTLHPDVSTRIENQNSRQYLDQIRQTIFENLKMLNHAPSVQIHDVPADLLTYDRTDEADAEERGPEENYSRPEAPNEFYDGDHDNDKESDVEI

Structure (SMILES): COc1cc2c(c(OC)c1OC)-c1ccc(OC)c(=O)cc1[C@@H](NCc1ccc(C(=O)Nc3ccccc3N)cc1)CC2
- IC50 [1]: 9 nM
- IC50 [2]: 12500 nM
- inhibition [3]: Active
- IC50 [4]: 5 nM
- IC50 [5]: 14 nM
- IC50 [6]: 43 nM
- IC50 [7]: 2 nM
- IC50 [8]: 14 nM
- IC50 [9]: 2 nM
- Activity [10]: Active
- IC50 [11]: 5 nM
- IC50 [12]: 5 nM
- IC50 [13]: 6730 nM
- IC50 [14]: 2 nM
- IC50 [15]: 11200 nM
- IC50 [16]: 106 nM

Structure (SMILES): COc1cc2c(c(OC)c1OC)-c1ccc(OC)c(=O)cc1[C@@H](NCc1ccc(C(=O)Nc3cc(-c4cccs4)ccc3N)cc1)CC2
- IC50 [2]: 3320 nM
- IC50 [13]: 270 nM
- IC50 [15]: 1470 nM
- IC50 [16]: 1040 nM

Structure (SMILES): COc1cc2c(c(OC)c1OC)-c1ccc(OC)c(=O)cc1[C@@H](NC(C)=O)CC2 [COLCHICINE]
- IC50 [1]: 8 nM
- IC50 [2]: > 50100 nM
- IC50 [4]: 40 nM
- IC50 [5]: 34 nM
- IC50 [6]: 110 nM
- IC50 [7]: 5 nM
- IC50 [8]: 27 nM
- IC50 [9]: 5 nM
- Activity [10]: Active
- IC50 [11]: 21 nM
- IC50 [12]: 14 nM
- IC50 [13]: > 50100 nM
- IC50 [14]: 2 nM
- IC50 [15]: > 50100 nM
- IC50 [16]: 105 nM

Structure (SMILES): COc1cc2c(c(OC)c1OC)-c1ccc(OC)c(=O)cc1[C@@H](NC(=O)c1cccc(C(=O)Nc3cc(-c4cccs4)ccc3N)c1)CC2
- IC50 [1]: 27 nM
- IC50 [2]: 1500 nM
- inhibition [3]: Active
- IC50 [4]: 39 nM
- IC50 [5]: 119 nM
- IC50 [6]: 339 nM
- IC50 [7]: 4 nM
- IC50 [8]: 20 nM
- IC50 [9]: 5 nM
- Activity [10]: Active
- IC50 [11]: 19 nM
- IC50 [12]: 10 nM
- IC50 [13]: 190 nM
- IC50 [14]: 2 nM
- IC50 [15]: 1490 nM
- IC50 [16]: 2790 nM

Structure (SMILES): COc1cc2c(c(OC)c1OC)-c1ccc(OC)c(=O)cc1[C@@H](NC(=O)c1cccc(C(=O)Nc3ccccc3N)c1)CC2
- IC50 [2]: 9620 nM
- IC50 [13]: 4910 nM
- IC50 [15]: 10800 nM
- IC50 [16]: 3430 nM

Structure (SMILES): Nc1ccccc1NC(=O)c1ccc(CNc2nccc(-c3cccnc3)n2)cc1 [MOCETINOSTAT]
- IC50 [1]: 3620 nM
- IC50 [4]: 396 nM
- IC50 [5]: 1010 nM
- IC50 [6]: 4560 nM
- IC50 [7]: 419 nM
- IC50 [8]: 876 nM
- IC50 [9]: 142 nM
- IC50 [11]: 26800 nM
- IC50 [12]: 823 nM
- IC50 [14]: 610 nM
- IC50 [16]: 2080 nM

Structure (SMILES): COc1cc2c(c(OC)c1OC)-c1ccc(OC)c(=O)cc1[C@@H](NCc1cccc(C(=O)Nc3ccccc3N)c1)CC2
- IC50 [2]: > 34400 nM
- inhibition [3]: Active
- IC50 [13]: > 34400 nM
- IC50 [15]: > 34400 nM
- IC50 [16]: 354 nM

Structure (SMILES): COc1cc2c(c(OC)c1OC)-c1ccc(OC)c(=O)cc1[C@@H](NC(=O)c1ccc(C(=O)Nc3cc(-c4cccs4)ccc3N)cc1)CC2
- IC50 [2]: 2240 nM
- IC50 [13]: 380 nM
- IC50 [15]: 1970 nM
- IC50 [16]: 740 nM

Structure (SMILES): COc1cc2c(c(OC)c1OC)-c1ccc(OC)c(=O)cc1[C@@H](NCc1cccc(C(=O)Nc3cc(-c4cccs4)ccc3N)c1)CC2
- IC50 [2]: 25500 nM
- IC50 [13]: 5410 nM
- IC50 [15]: 19700 nM
- IC50 [16]: 393 nM

Structure (SMILES): COc1cc2c(c(OC)c1OC)-c1ccc(OC)c(=O)cc1[C@@H](NC(=O)c1ccc(C(=O)Nc3ccccc3N)cc1)CC2
- IC50 [2]: 15900 nM
- IC50 [13]: 10400 nM
- IC50 [15]: 12100 nM
- IC50 [16]: 1620 nM
